Screens as filed in PubChem BioAssay.
CHRM5 PAM = human M5 muscarinic receptor positive allosteric modulators, primary screen, CHO-K1 cells, Fluo-8 calcium fluorescence. AID 624038, 2012. 360,000 tested, 0.3% active. activation, % at 3 µM. CHO-K1 hM5, ACh EC20 PAM; 0% = ACh EC20, 100% = ACh EC100. Muscarinic acetylcholine receptor M5 (Homo sapiens), P08912;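 active = activation above the run cutoff, the mean activation of all test compounds plus 3 SD, cut at about 18% in these data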
Target sequence (P08912 whole entry, looked up): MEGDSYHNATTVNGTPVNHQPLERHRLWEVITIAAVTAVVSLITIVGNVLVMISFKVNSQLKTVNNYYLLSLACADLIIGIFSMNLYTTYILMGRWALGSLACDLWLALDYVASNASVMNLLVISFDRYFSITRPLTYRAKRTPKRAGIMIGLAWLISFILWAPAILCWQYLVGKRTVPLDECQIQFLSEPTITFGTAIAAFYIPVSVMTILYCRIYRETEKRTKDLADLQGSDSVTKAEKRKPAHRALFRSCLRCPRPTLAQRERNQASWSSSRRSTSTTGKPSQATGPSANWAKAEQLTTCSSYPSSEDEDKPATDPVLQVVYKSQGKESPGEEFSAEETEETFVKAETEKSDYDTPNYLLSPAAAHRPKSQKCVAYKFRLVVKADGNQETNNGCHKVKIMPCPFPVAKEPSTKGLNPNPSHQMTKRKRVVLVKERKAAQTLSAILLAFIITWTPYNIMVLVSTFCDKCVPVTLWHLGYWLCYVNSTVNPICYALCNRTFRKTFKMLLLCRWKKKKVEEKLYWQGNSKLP
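System: CHO-K1 hM5 cells. Reagent: acetylcholine, EC20 level. Compound dosing: single dose, 3 µM nominal final test concentration. Timing: Post-acetylcholine fluorescence recording 140 s. Detection: Fluo-8 calcium fluorescence. Read-out: % activation, ACh-normalized. Benchmarks: ACh EC20 and EC100 wells. Repeats: singlicate, one well per test compound.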
CHRM5 antagonist = human M5 muscarinic receptor antagonists, primary screen, CHO cells, Fluo-8 calcium fluorescence | Muscarinic acetylcholine receptor M5 (Homo sapiens), P08912 | CHO-hM5 cells, ACh EC80 | inhibition, % at 3 µM | 360,000 tested, 0.59% active;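 active = inhibition above a per-plate cutoff, the mean of that plate's test compounds plus 3 SD, cut at about 27% in these data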;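 also: 0% = acetylcholine EC80 with DMSO and 100% = DMSO without agonist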
CHRM5 agonist = human M5 muscarinic receptor agonists, primary screen, CHO-K1 cells, Fluo-8 calcium fluorescence; Muscarinic acetylcholine receptor M5 (Homo sapiens), P08912; AID 624037, 2012; 360,000 tested, 0.19% active; activation, % at 3 µM; CHO-K1 hM5 cells; 0% DMSO wells, 100% maximal acetylcholine response;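 active = activation above the run's mean over test compounds plus 3 SD, cut at about 23% in these data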;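 also: signal is peak over basal fluorescence ratio across the kinetic read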
M4 ag = human M4 muscarinic receptor agonists, primary screen, CHO-K1 cells, Fluo-8 calcium fluorescence; Muscarinic acetylcholine receptor M4 (Homo sapiens), P08173; CHO-K1 hM4/Gqi5; vehicle 0%, full acetylcholine response 100%; activation, % at 3 µM; 360,000 tested, 0.14% active;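 active = activation above the run mean over all test wells plus 3 SD, cut at about 32% in these data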;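 also: peak over basal fluorescence ratio per well then scaled between controls; 0% = DMSO wells and 100% = acetylcholine at EC100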
CHRM4 antagonist = human M4 muscarinic receptor antagonists, primary screen, CHO cells, Fluo-8 calcium fluorescence. Muscarinic acetylcholine receptor M4 (Homo sapiens), P08173. CHO-hM4 cells, ACh EC80. inhibition, % at 3 µM. 360,000 tested, 0.73% active;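 active = inhibition above its plate's cutoff, the mean inhibition of sample wells plus 3 SD, cut at about 27% in these data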;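 also: 0% = acetylcholine EC80 with DMSO and 100% = DMSO without agonist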
CHRM4 PAM = human M4 muscarinic receptor positive allosteric modulators, primary screen, CHO-K1 cells, Fluo-8 calcium fluorescence. Muscarinic acetylcholine receptor M4 (Homo sapiens), P08173. CHO-K1 hM4/Gqi5, ACh EC20; 0% = ACh EC20, 100% = maximal ACh. activation, % at 3 µM. 360,000 tested, 0.4% active. AID 624126, 2012;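 active = activation above its plate's cutoff, the mean activation of sample wells plus 3 SD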
* = called active by the depositor. Only some compounds are listed: those with a hit (about 1.8% of all), similar ones and a draw of the others.

SMILES	CHRM5 PAM	CHRM5 antagonist	CHRM5 agonist	M4 ag	CHRM4 antagonist	CHRM4 PAM
CO/N=C\CC(=O)Nc1ccc(Cl)cc1Cl	-4	-6	1	1	4	-8
O=C(NC1CCC(Oc2ccc(C(=O)O)cc2)CC1)NC12CC3CC(CC(C3)C1)C2 (configuration not stated)	4	3	-1	0	3	1
CC(C)(C)C(=O)CC1(O)C(=O)N(Cc2ccc(Cl)cc2)c2ccccc21 (configuration not stated)	-2	-6	3	3	10	38*
CSc1ncc(CN2CCN(CC=C(C)C)C(CCO)C2)cn1 (configuration not stated)	-4	7	-2	1	1	-5
CCOC(=O)c1sc(=S)n(-c2ccccc2)c1C	-13	16	-8	6	2	-6
Cc1ccc(Nc2ncc3c(n2)CC(c2ccco2)CC3=O)c(C)c1 (configuration not stated)	5	-4	-2	0	1	29*
CCCOc1ccc(C(O)(CCC)CCN2CCCCC2)cc1 (configuration not stated)	-24	21	-8	3	21	-20
O=C1N/C(=C/c2ccc(N3CCCC3)cc2)C(=O)N1c1ccccc1	-4	-5	-2	1	-6	-7
COc1ccccc1CNc1nc(NCc2ccccc2SC)c2sccc2n1	-14	30*	2	13	32*	-9
COc1cccc(C(=O)OCCN2CCCCC2)c1	2	30*	-7	1	1	2
CC(=O)c1ccc(N(CC(=O)NCc2ccc3c(c2)OCO3)C(=O)c2csnn2)cc1	0	4	0	3	8	-3
COc1cc(C)nc(N(C)C(C)=O)n1	-8	7	-1	0	-4	3
CCN(CC)S(=O)(=O)c1ccc(N2CCc3cc(OC)c(OC)cc3C2)nc1	-5	22	-3	4	12	-7
c1csc(CCNc2ncnc3sc4c(c23)CCC4)c1	-20	32*	5	14	11	-4
COc1ccc(CCNC(=O)C(=O)c2cn(CC(=O)N3CCCC3)c3ccccc23)cc1OC	-4	6	0	3	-1	-4
c1ccc(CCn2nnc3ccccc32)cc1	-2	-1	-1	0	10	-13
Nc1nc(N)c(N=O)c(Nc2ccc(Cl)c(Cl)c2)n1	-1	2	52*	19	-12	21
Cn1nnnc1SCCNCc1ccccc1OCc1ccc(Cl)cc1	-4	7	-2	4	27*	-27
CCN(CC(=O)NCc1ccc(Cl)cc1)C(=O)c1cccc(S(=O)(=O)Nc2ccc(OC)cc2)c1	-3	-3	-2	5	-14	-4
CCOC(=O)CSc1nnc(-c2c[nH]c3ccccc23)o1	-3	4	1	-2	100*	-17
C(=C\c1ccccc1)/CN1CCN(C(c2nnnn2C2CCCC2)C2CC2)CC1 (configuration not stated)	-4	6	-8	0	-4	-4
C[C@H](CO)N1C[C@H](C)[C@H](CN(C)C(=O)c2ccc(N3CCN(C)CC3)cc2)OCc2cnnn2CCCC1=O	-2	-4	-2	1	-2	2
COc1ccc(CC(=O)NCc2ccccc2F)cc1S(=O)(=O)N1CCOCC1	-1	4	1	1	7	-1
CC(=O)c1ccc(NC(=S)NC(C)CCc2ccccc2)cc1 (configuration not stated)	-20	17	7	16	7	-11
COc1cc(-c2ccc(N3C(c4ccsc4)=Cc4ccc(F)cc4C3c3c[nH]c4ccc(C#N)cc34)cc2)cc(OC)c1OC (configuration not stated)	-8	-1	2	1	-2	5
SMILES	CHRM5 PAM	CHRM5 antagonist	CHRM5 agonist	M4 ag	CHRM4 antagonist	CHRM4 PAM
C[C@@H]1CC[C@H](O)/C=C/C(=O)O[C@H](C)CC[C@H](O)/C=C/C(=O)O1	-10	5	37*	1	-4	0
CCOC(=O)c1c(NC(=O)CN2C(=O)C(=O)N(C(C)C)C2=O)sc(C)c1CC	6	7	-1	0	-22	0
COc1cc(/C=N/NC(=O)c2ccncc2)ccc1Oc1ccc([N+](=O)[O-])cn1	18*	-14	3	1	-3	-1
CCCCNc1c(-c2ccc(Sc3ccc(OC)cc3)cc2)nc2cc(C)ccn12	-13	11	-5	4	44*	-13
COc1ccc(/C=N/NC(=O)c2cccc([N+](=O)[O-])c2)cc1OC(=O)c1ccc(C)cc1	57*	-1	0	-1	-4	3
CC(=O)c1cccc(S(=O)(=O)N2CCC(C(=O)O)(c3ccccc3)CC2)c1	-2	2	-3	0	-31	16*
N#Cc1cc(C(=O)c2cc(F)ccc2O)cn(-c2nccs2)c1=O	-23	29*	62*	96*	20	-43
COCC(C)N=C1NN=C(c2cc(C)n(Cc3ccccc3Cl)c2C)CS1 (configuration not stated)	-6	8	2	8	-1	-2
NC(=O)CC(NC(=O)Cc1cccc2ccccc12)c1ccc(NCC2CC2)c([N+](=O)[O-])c1 (configuration not stated)	2	13	-1	21	-3	2
CC1(C)Cc2c(c(N3CCOCC3)nc3sc(C(=O)Nc4cccc(Cl)c4)c(N)c23)CO1	13	-12	-1	2	-5	18*
O=C(COC(=O)C1CCC(=O)N1)Nc1ccccc1Br (configuration not stated)	21*	2	0	0	-14	-3
C=CCn1c(C)c(C(C)=O)c(N2CCCC2)nc1=S	7	-1	-13	0	72*	-14
O=C(Nc1cccc(Cl)c1)Nc1nnc(-c2ccncc2)s1	-18	32*	9	15	17	-12
CC[C@]12c3[nH]c4cc(-c5ccco5)ccc4c3CCN1C(=O)[C@@H](CC(=O)NCCCn1ccnc1)C[C@@H]2C(=O)N1CCN(C(=O)C2CC2)CC1	1	-7	-3	-1	-3	4
